According to ChEMBL document CHEMBL3352325, “Synthesis and biological evaluation of novel aniline-derived asiatic acid derivatives as potential anticancer agents” (Eur J Med Chem, 2014):
Calls of active or inactive are those of the source. No cut-off for these calls is given here.

Tests used:
[1] = test system: MGC-803; test: Cytotoxicity against human MGC803 cells after 48 hrs by MTT assay; type: functional, cell-based; conditions: MGC-803, 48 h
Outline: (§1)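 Cells grown in medium with 10% heat-inactivated FBS, 5% CO2, 37 °C. Compounds given in medium with 1% DMSO at 1.25–20 graded concentrations; 1% DMSO medium served as control. MTT (5 mg/mL) added, formazan dissolved in DMSO, absorbance read at 570/630 nm. Survival expressed relative to negative control. IC50 by Bliss method (n=5), at least three independent experiments, mean ± SD.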

[2] = test system: NCI-H460; test: Cytotoxicity against human NCI-H460 cells after 48 hrs by MTT assay; type: functional, cell-based; conditions: NCI-H460, 48 h; outline: as §1
[3] = test system: HepG2; test: Cytotoxicity against human HepG2 cells after 48 hrs by MTT assay; type: functional, cell-based; conditions: HepG2, 48 h; outline: as §1
[4] = test system: HeLa; test: Cytotoxicity against human HeLa cells after 48 hrs by MTT assay; type: functional, cell-based; outline: as §1
[5] = Cytotoxicity against human SMMC-7404 cells after 48 hrs by MTT assay; type: functional, cell-based; conditions: SMMC-7404, 48 h; outline: as §1
[6] = test system: HUVEC; test: Cytotoxicity against human HUVEC cells after 48 hrs by MTT assay; type: cell-based; outline: as §1
[7] = test system: HepG2; test: Induction of apoptosis in human HepG2 cells assessed as early apoptotic cells at 10 uM after 12 hrs by flow cytometry (reference value: 2.1 %); type: functional
Outline: (§2)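 HepG2 cells treated 12 h at 10 or 20 µM, with untreated control. Stained with annexin V-FITC plus PI for 30 min at 25 °C in the dark. Quadrant percentages read by flow cytometry.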

[8] = test system: HepG2; test: Induction of apoptosis in human HepG2 cells assessed as change in membrane integrity using acridine orange/ethidium bromide staining at 20 uM after 12 to 24 hrs by fluorescence microscopy; type: functional, cell-based
Outline: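 HepG2 cells on coverslips treated with 20 µM in medium with 10% FBS for 12 or 24 h, with untreated 24 h control. Stained with AO/EB and examined by fluorescence microscopy: green = live, green-yellow = early apoptotic, orange = late apoptotic or necrotic.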

[9] = test system: HepG2; test: Induction of apoptosis in human HepG2 cells assessed as condensation of nucleus using hoechst staining at 20 uM after 12 to 24 hrs by fluorescence microscopy; type: functional, cell-based
Outline: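 HepG2 cells on coverslips treated at 20 µM for 12 or 24 h, with untreated 24 h control. Fixed in 4% paraformaldehyde for 10 min, then stained with Hoechst 33258 for 5 min. Nuclei viewed by fluorescence microscopy at 350 nm excitation and 460 nm emission.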

[10] = test system: HepG2; test: Induction of apoptosis in human HepG2 cells assessed as change in morphology at 20 uM after 12 to 24 hrs using JC-1 staining by fluorescence microscopy; type: functional, cell-based
Outline: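 HepG2 cells treated at 20 µM for 12 or 24 h, with untreated 24 h control. Incubated with JC-1 (5 µg/ml) at 37 °C for 20 min, rinsed in PBS. Green (515–545 nm) and red (570–600 nm) emission imaged by fluorescence microscopy; depolarization taken as a rise in green/red ratio.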

[11] = test system: HepG2; test: Induction of apoptosis in human HepG2 cells assessed as late apoptotic cells at 10 uM after 12 hrs by flow cytometry (reference value: 6.9 %); type: functional; outline: as §2
[12] = test system: HepG2; test: Induction of apoptosis in human HepG2 cells assessed as necrotic cells at 10 uM after 12 hrs by flow cytometry (reference value: 2.3 %); type: functional; outline: as §2
[13] = test system: HepG2; test: Induction of apoptosis in human HepG2 cells after 12 hrs by flow cytometry; type: functional, cell-based; outline: as §2
[14] = test system: HepG2; test: Induction of apoptosis in human HepG2 cells assessed as early apoptotic cells at 20 uM after 12 hrs by flow cytometry (reference value: 2.1 %); type: functional; outline: as §2
[15] = test system: HepG2; test: Induction of apoptosis in human HepG2 cells assessed as late apoptotic cells at 20 uM after 12 hrs by flow cytometry (reference value: 6.9 %); type: functional; outline: as §2
[16] = test system: HepG2; test: Induction of apoptosis in human HepG2 cells assessed as necrotic cells at 20 uM after 12 hrs by flow cytometry (reference value: 2.3 %); type: functional; outline: as §2
[17] = test system: HepG2; test: Cell cycle arrest in human HepG2 cells assessed as accumulation at G1 phase at 20 uM after 12 hrs using propidium iodide staining by flow cytometry (reference value: 41.51 %); type: functional
[18] = test system: HepG2; test: Cell cycle arrest in human HepG2 cells assessed as accumulation at G2 phase at 20 uM after 12 hrs using propidium iodide staining by flow cytometry (reference value: 6.20 %); type: functional
[19] = test system: HepG2; test: Cell cycle arrest in human HepG2 cells assessed as accumulation at S phase at 20 uM after 12 hrs using propidium iodide staining by flow cytometry (reference value: 52.28 %); type: functional
[20] = test system: HepG2; test: Cell cycle arrest in human HepG2 cells assessed as accumulation at G1 phase at 20 uM after 24 hrs using propidium iodide staining by flow cytometry (reference value: 41.51 %); type: functional
[21] = test system: HepG2; test: Cell cycle arrest in human HepG2 cells assessed as accumulation at G2 phase at 20 uM after 24 hrs using propidium iodide staining by flow cytometry (reference value: 6.20 %); type: functional
[22] = test system: HepG2; test: Cell cycle arrest in human HepG2 cells assessed as accumulation at S phase at 20 uM after 24 hrs using propidium iodide staining by flow cytometry (reference value: 52.28 %); type: functional
[23] = test system: HepG2; test: Induction of apoptosis in human HepG2 cells assessed as generation of intracellular ROS at 20 uM after 12 to 24 hrs by fluorescence microscopy; type: functional, cell-based
Outline: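 HepG2 cells treated at 20 µM for 12 or 24 h, with untreated 24 h control. Loaded with 20 µM DCFH-DA in cell-free medium at 37 °C for 30 min in the dark, then washed in PBS. DCF fluorescence imaged by fluorescence microscopy at 485 nm excitation and 538 nm emission.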

[24] = test system: HepG2; test: Induction of apoptosis in human HepG2 cells assessed as caspase-3 expression at 20 uM by qRT-PCR analysis; type: functional, cell-based; conditions: TDE = time-dependent effect
Outline: (§3)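 Total RNA extracted from HepG2 cells […]. Transcripts quantified by real-time RT-PCR, with Ct values normalized to actin by the ΔCt method. Run in triplicate per group.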

[25] = test system: HepG2; test: Induction of apoptosis in human HepG2 cells assessed as caspase-8 expression at 20 uM by qRT-PCR analysis; type: functional, cell-based; conditions: TDE = time-dependent effect; outline: as §3
[26] = test system: HepG2; test: Induction of apoptosis in human HepG2 cells assessed as increase in Bax level after 24 hrs by Western blot analysis; type: functional, cell-based
Outline: (§4)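 HepG2 cells grown to 80–90% confluence, then kept 12 h in 0.1% FCS RPMI 1640. Exposed 24 h at 5, 10 or 20 µM. Cell extracts run on SDS-polyacrylamide gels, transferred to nitrocellulose and probed with primary antibodies against cytochrome c, Bax, Bcl-2, caspase-9, caspase-3 and cleaved PARP.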

[27] = test system: HepG2; test: Induction of apoptosis in human HepG2 cells assessed as decrease in Bcl-2 level after 24 hrs by Western blot analysis; type: functional, cell-based; outline: as §4
[28] = test system: HepG2; test: Induction of apoptosis in human HepG2 cells assessed as accumulation of cytochrome c in cytosol at 5 to 20 uM after 24 hrs by Western blot analysis; type: functional, cell-based; outline: as §4
[29] = test system: HepG2; test: Induction of apoptosis in human HepG2 cells assessed as increase in caspase-9 level at 5 to 20 uM after 24 hrs by Western blot analysis; type: functional, cell-based; outline: as §4
[30] = test system: HepG2; test: Induction of apoptosis in human HepG2 cells assessed as increase in caspase-3 level at 5 to 20 uM after 24 hrs by Western blot analysis; type: functional, cell-based; outline: as §4

With C[C@H]1[C@H](C)CC[C@]2(C(=O)Nc3cccc(F)c3)CC[C@]3(C)C(=CC(=O)[C@@H]4[C@@]5(C)C[C@@H](O)[C@H](O)[C@@](C)(CO)[C@@H]5CC[C@]43C)[C@H]12 the IC50 [1] was 14.3 µM, the IC50 [2] was 23.6 µM and the IC50 [3] was 5.97 µM. The IC50 [4] was 28.2 µM, the IC50 [5] was 14.1 µM and the IC50 [6] was greater than 100 µM. The Activity [7] was 7.2%, the Activity [8] was “Active” and the Activity [9] was “Active”. The Activity [10] was “Active”, the Activity [11] was 6.6% and the Activity [12] was 2.2%. The Activity [13] was “Dose-dependent effect”, the Activity [14] was 25% and the Activity [15] was 9%. It also gave an Activity [16] of 2.6%, an Activity [17] of 55.29% and an Activity [18] of 6.09%. For the same molecule, the Activity [19] was 38.62%, the Activity [20] was 65.58% and the Activity [21] was 5.56%. For the same molecule, the Activity [22] was 28.86%, the Activity [23] was “Active” and the Activity [24] was “tde”. The Activity [25] was “tde”, the Activity [26] was “Dose-dependent effect” and the Activity [27] was “Dose-dependent effect”. The Activity [28] was “Active”, the Activity [29] was “Active” and the Activity [30] was “Active”.
